Values after ≈ are worked out from the molar mass of the structure shown. Values joined by “and” are separate entries in the source; they are usually repeats but may differ in a detail not shown here. Equal values may be shown once. Peptide text beside a SMILES is read from it.

For test [1], the target named is ^EcSC (E. coli sliding clamp, DnaN) (Escherichia coli, UniProt P0A988). The experiment in a line: ITC, peptide interaction with E. coli sliding clamp. The test is classed as binding. In a few lines:
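Recombinant His-tagged E. coli DnaN was expressed in BL21(DE3) pLys (IPTG 0.1 mM, 28 °C overnight), purified by Ni-NTA then Source Q, and exchanged into 10 mM Hepes pH 7.4, 0.15 M NaCl, 3 mM EDTA. Peptide (100 to 400 μM) was injected stepwise into 20 or 30 μM clamp at 30 °C. Peptide-into-buffer controls were subtracted. Each titration was run at least twice; mean ± sd.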

A further test has as its system E. coli D22 strain. The experiment in a line: Microdilution broth assay. Type of test: cell-based, Escherichia coli. A digest of the protocol:
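E. coli D22 was grown in Mueller Hinton broth to OD600 0.6–0.8, then diluted so wells held about 2 to 5 × 10^5 cfu per mL with serially diluted peptide in MH broth. Plates were read at 620 nm after 18–24 h at 37 °C. MIC was the lowest concentration with no turbidity increase. For MBC, wells were plated on LB agar; ≥99.9% kill versus inoculum. Duplicates, ≥2 independent experiments.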

In another test the test system is Mycobacterium smegmatis. Conditions: cited from earlier work.
Setting [2] is: E. coli D22, decrease of at least 99.9% of cell viability vs inoculum, minimum of 2 independent biological replicates.

Chain of ^EcSC (E. coli sliding clamp, DnaN) (P0A988 whole entry): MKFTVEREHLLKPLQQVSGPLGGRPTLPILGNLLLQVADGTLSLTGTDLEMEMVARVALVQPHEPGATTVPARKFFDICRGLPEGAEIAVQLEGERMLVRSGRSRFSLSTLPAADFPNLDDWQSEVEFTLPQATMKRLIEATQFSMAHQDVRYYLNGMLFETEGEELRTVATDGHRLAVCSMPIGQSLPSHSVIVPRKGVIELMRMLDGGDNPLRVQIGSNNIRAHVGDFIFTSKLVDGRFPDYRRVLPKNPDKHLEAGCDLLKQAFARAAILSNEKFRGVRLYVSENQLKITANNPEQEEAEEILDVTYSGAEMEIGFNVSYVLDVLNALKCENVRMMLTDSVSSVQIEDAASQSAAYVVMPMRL

For `CC[C@H](C)[C@H](NC(=O)[C@@H](CCCNC(=N)N)NC(=O)[C@H](CCCNC(=N)N)NC(=O)[C@@H]1CCCN1C(=O)[C@@H]1CCCN1C(=O)[C@H](CCCNC(=N)N)NC(=O)[C@@H]1CCCN1C(=O)[C@H](CCCNC(=N)N)NC(=O)[C@@H]1CCCN1C(=O)[C@H](CC(C)C)NC(=O)[C@H](Cc1ccc(O)cc1)NC(=O)[C@@H]1CCCN1C(=O)[C@@H]1CCCN1C(=O)[C@H](CCCCN)NC(=O)[C@H](CC(=O)O)NC(=O)[C@@H](N)C(C)C)C(=O)N[C@@H](Cc1ccc(O)cc1)C(=O)N[C@@H](CC(N)=O)C(=O)N[C@H](CCCNC(=N)N)C(N)=O` [Onc112] (HELM PEPTIDE1{V.D.K.P.P.Y.L.P.R.P.R.P.P.R.[dR].I.Y.N.[dR].[am]}$$$$V2.0), the “K D” value in test [1] (ITC at 30 °C, R1 buffer 10 mM Hepes pH 7.4, 0.15 M NaCl, 3 mM EDTA, peptide 100-400 μM into SC 20 or 30 μM, means ± sd of at least 2 independent experiments, ni = no specific interaction) was “ni”. The MBC (in general, the smallest concentration meeting the test's criterion for killing) against E. coli D22 strain (setting [2]) is 1 µg/mL (≈ 0.418 µM).
The compound `CC[C@H](C)[C@H](NC(=O)[C@@H]1CCCN1C(=O)[C@H](CCCNC(=N)N)NC(=O)[C@@H]1CCCN1C(=O)[C@@H]1CCCN1C(=O)[C@@H](NC(=O)[C@@H]1CCCN1C(=O)[C@H](CCCNC(=N)N)NC(=O)[C@@H]1CCCN1C(=O)[C@H](CC(C)C)NC(=O)[C@H](Cc1ccc(O)cc1)NC(=O)[C@H](CO)NC(=O)CNC(=O)[C@H](CCCCN)NC(=O)[C@H](CC(=O)O)NC(=O)[C@@H](N)C(C)C)[C@@H](C)O)C(=O)N[C@@H](Cc1ccc(O)cc1)C(=O)N[C@@H](CC(N)=O)C(=O)N[C@@H](CCCNC(=N)N)C(=O)N[C@@H](CC(N)=O)C(=O)NCC(=O)N1CCC[C@H]1C(=O)N[C@@H](CCCNC(=N)N)C(=O)N[C@@H](CCC(N)=O)C(=O)N[C@@H](CC1CCCCC1)C(=O)N[C@@H](CC(=O)O)C(=O)N[C@@H](CC(C)C)C(=O)N[C@@H](Cc1ccccc1)C(=O)O` [Py-P7] (HELM PEPTIDE1{V.D.K.G.S.Y.L.P.R.P.T.P.P.R.P.I.Y.N.R.N.G.P.R.Q.[Cha].D.L.F}$$$$V2.0) displayed an MBC against E. coli D22 strain (setting [2]) of 8 µg/mL (≈ 2.42 µM).
Turning to griselimycin, the frequency of resistance with Mycobacterium smegmatis is recorded as 5 × 10^−10.
Turning to `CN(C)[C@@H]1C(O)=C(C(N)=O)C(=O)[C@@]2(O)C(O)=C3C(=O)c4c(O)cccc4[C@@](C)(O)[C@H]3C[C@@H]12` [Tetracycline], in the test on E. coli D22 strain (Escherichia coli, D22STRAIN), the MBC was found to be 0.5 µg/mL (≈ 1.13 µM); the MIC – broadly, the smallest concentration in the dilution series that meets the test's criterion for growth inhibition – is 0.56 µM to 1.12 µM and 0.25 µg/mL to 0.5 µg/mL.
Turning to `CC1(C)S[C@@H]2[C@H](NC(=O)[C@H](N)c3ccccc3)C(=O)N2[C@H]1C(=O)O` [Ampicillin], in the test with E. coli D22 strain (Escherichia coli, D22STRAIN), the MBC was 16 µg/mL (≈ 45.8 µM); the MIC is 22.9 µM to 45.8 µM and 8 µg/mL to 16 µg/mL.
Regarding `CC[C@H](C)[C@H](NC(=O)[C@@H](CCCNC(=N)N)NC(=O)[C@H](CCCNC(=N)N)NC(=O)[C@@H]1CCCN1C(=O)[C@@H]1CCCN1C(=O)[C@H](CCCNC(=N)N)NC(=O)[C@@H]1CCCN1C(=O)[C@H](CCCNC(=N)N)NC(=O)[C@@H]1CCCN1C(=O)[C@H](CC(C)C)NC(=O)[C@H](Cc1ccc(O)cc1)NC(=O)[C@@H]1CCCN1C(=O)[C@@H]1CCCN1C(=O)[C@H](CCCCN)NC(=O)[C@H](CC(=O)O)NC(=O)[C@@H](N)C(C)C)C(=O)N[C@@H](Cc1ccc(O)cc1)C(=O)N[C@@H](CC(N)=O)C(=O)N[C@H](CCCNC(=N)N)C(=O)N[C@@H](CC(N)=O)C(=O)NCC(=O)N1CCC[C@H]1C(=O)N[C@@H](CCCNC(=N)N)C(=O)N[C@@H](CCC(N)=O)C(=O)N[C@@H](CC1CCCCC1)C(=O)N[C@@H](CC(=O)O)C(=O)N[C@@H](CC(C)C)C(=O)N[C@@H](Cc1ccccc1)C(=O)O` [Onc112-P7] (HELM PEPTIDE1{V.D.K.P.P.Y.L.P.R.P.R.P.P.R.[dR].I.Y.N.[dR].N.G.P.R.Q.[Cha].D.L.F}$$$$V2.0), the Kd – broadly, the concentration at which binding is half-saturated – in test [1] (SD) amounted to 0.2 ± 0.0001 µM. The compound further showed an MBC against E. coli D22 strain (setting [2]) of 2 µg/mL (≈ 0.576 µM).

The record behind these values is publication PMC8341878 (RSC Chemical Biology, 2020).
